ChEMBL document CHEMBL4673330, “Preparations and antioxidant activities of sesamol and it's derivatives” (Bioorg Med Chem Lett, 2021)

Assays:
Format in all cases: functional
[1] = Antioxidant activity assessed as hydroxyl radical scavenging rate at 0.6 g/L relative to control
Procedure, shortened: (§1)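 Hydroxyl radical scavenging was read as absorbance of the reaction solution at 510 nm by a fixed reaction time method. Derivatives were tested at 0.2–1.2 g/L, with sesamol as positive control. Values are means ± SD from at least eight independent experiments, each in triplicate (n = 3), with t-tests (p < 0.05).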

[2] = Antioxidant activity assessed as superoxide anion radical scavenging rate at 0.2 g/L relative to control
Procedure, shortened: (§2)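 Pyrocatechol autoxidation in weak alkaline medium produces a coloured intermediate and superoxide anion; the intermediate absorbs maximally at 320 nm. Scavenging rate was measured at 0.2–1.2 g/L, with sesamol as positive control. Values are means ± SD from at least eight independent experiments, each in triplicate (n = 3), with t-tests (p < 0.05).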

[3] = Antioxidant activity assessed as superoxide anion radical scavenging rate at 1.2 g/L relative to control; procedure, shortened: as §2
[4] = Antioxidant activity assessed as hydroxyl radical scavenging rate at 0.4 g/L relative to control; procedure, shortened: as §1
[5] = Antioxidant activity assessed as hydroxyl radical scavenging rate at 1.2 g/L relative to control; procedure, shortened: as §1
[6] = Antioxidant activity assessed as reduction in lipid peroxidation by measuring antiperoxide-index at 0.6 g/L by thiobarbituric acid method relative to control; set-up: scale not given: the % may be the effect or the level left
Procedure, shortened: (§3)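 Anti-lipid-peroxidation (antiperoxide index, %) was tested at 0.2–1.2 g/L, with sesamol as positive control. Values are means ± SD from at least eight independent experiments, each in triplicate (n = 3), with t-tests (p < 0.05).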

[7] = Antioxidant activity assessed as reduction of potassium ferricyanide trivalent iron into potassium ferrocyanide bivalent iron and ferrous iron by measuring eliminate efficiency at 0.6 g/L relative to control; set-up: scale not given: the % may be the effect or the level left
Procedure, shortened: (§4)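 Reducing capacity was read as absorbance at 700 nm, where higher absorbance means greater reducing ability. Tested at 0.2–1.2 g/L against sesamol as positive control. Values are means from at least eight independent experiments, each in triplicate (n = 3), with t-tests (p < 0.05).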

[8] = Antioxidant activity assessed as reduction in lipid peroxidation by measuring antiperoxide-index at 0.2 g/L by thiobarbituric acid method relative to control; set-up: scale not given: the % may be the effect or the level left; procedure, shortened: as §3
[9] = Antioxidant activity assessed as hydroxyl radical scavenging rate at 1 g/L relative to control; procedure, shortened: as §1
[10] = Antioxidant activity assessed as superoxide anion radical scavenging rate at 0.8 g/L relative to control; procedure, shortened: as §2
[11] = Antioxidant activity assessed as reduction of potassium ferricyanide trivalent iron into potassium ferrocyanide bivalent iron and ferrous iron by measuring eliminate efficiency at 1.2 g/L relative to control; set-up: scale not given: the % may be the effect or the level left; procedure, shortened: as §4
[12] = Antioxidant activity assessed as superoxide anion radical scavenging rate at 1 g/L relative to control; procedure, shortened: as §2
[13] = Antioxidant activity assessed as superoxide anion radical scavenging rate at 0.4 g/L relative to control; procedure, shortened: as §2
[14] = Antioxidant activity assessed as reduction of potassium ferricyanide trivalent iron into potassium ferrocyanide bivalent iron and ferrous iron by measuring eliminate efficiency at 0.8 g/L relative to control; set-up: scale not given: the % may be the effect or the level left; procedure, shortened: as §4
[15] = Antioxidant activity assessed as reduction of potassium ferricyanide trivalent iron into potassium ferrocyanide bivalent iron and ferrous iron by measuring eliminate efficiency at 0.4 g/L relative to control; set-up: scale not given: the % may be the effect or the level left; procedure, shortened: as §4
[16] = Antioxidant activity assessed as reduction in lipid peroxidation by measuring antiperoxide-index at 1.2 g/L by thiobarbituric acid method relative to control; set-up: scale not given: the % may be the effect or the level left; procedure, shortened: as §3
[17] = Antioxidant activity assessed as superoxide anion radical scavenging rate at 0.6 g/L relative to control; procedure, shortened: as §2
[18] = Antioxidant activity assessed as reduction in lipid peroxidation by measuring antiperoxide-index at 0.8 g/L by thiobarbituric acid method relative to control; set-up: scale not given: the % may be the effect or the level left; procedure, shortened: as §3
[19] = Antioxidant activity assessed as hydroxyl radical scavenging rate at 0.2 g/L relative to control; procedure, shortened: as §1
[20] = Antioxidant activity assessed as reduction in lipid peroxidation by measuring antiperoxide-index at 1 g/L by thiobarbituric acid method relative to control; set-up: scale not given: the % may be the effect or the level left; procedure, shortened: as §3
[21] = Antioxidant activity assessed as hydroxyl radical scavenging rate at 0.8 g/L relative to control; procedure, shortened: as §1
[22] = Antioxidant activity assessed as reduction of potassium ferricyanide trivalent iron into potassium ferrocyanide bivalent iron and ferrous iron by measuring eliminate efficiency at 0.2 g/L relative to control; set-up: scale not given: the % may be the effect or the level left; procedure, shortened: as §4
[23] = Antioxidant activity assessed as reduction in lipid peroxidation by measuring antiperoxide-index at 0.4 g/L by thiobarbituric acid method relative to control; set-up: scale not given: the % may be the effect or the level left; procedure, shortened: as §3
[24] = Antioxidant activity assessed as reduction of potassium ferricyanide trivalent iron into potassium ferrocyanide bivalent iron and ferrous iron by measuring eliminate efficiency at 1 g/L relative to control; set-up: scale not given: the % may be the effect or the level left; procedure, shortened: as §4

| SMILES | Activity [1] | Activity [2] | Activity [3] | Activity [4] | Activity [5] | Activity [6] | Activity [7] | Activity [8] | Activity [9] | Activity [10] | Activity [11] | Activity [12] | Activity [13] | Activity [14] | Activity [15] | Activity [16] | Activity [17] | Activity [18] | Activity [19] | Activity [20] | also measured |
| --- | --- | --- | --- | --- | --- | --- | --- | --- | --- | --- | --- | --- | --- | --- | --- | --- | --- | --- | --- | --- | --- |
| O=C(Oc1ccc2c(c1)OCO2)c1cc(Cl)ccc1Cl | 58.9% | 12.1% | 70.5% | 32.6% | 74.9% | 56.1% | 59% | 13% | 74.2% | 63.5% | 76.1% | 69.8% | 27.9% | 68.5% | 31.1% | 76.2% | 52.9% | 67.3% | 13.6% | 74% | Activity [21]: 70.7%; Activity [22]: 12.9%; Activity [23]: 31.1%; Activity [24]: 75.3% |
| O=C(Oc1ccc2c(c1)OCO2)c1c(Cl)cccc1Cl | 60.6% | 13% | 75.8% | 32.7% | 77.1% | 60.8% | 65.4% | 14.1% | 76.4% | 68.2% | 84.3% | 75% | 29.9% | 75.8% | 34.4% | 82.6% | 56.9% | 72.9% | 14% | 80.2% | Activity [21]: 72.7%; Activity [22]: 14.3%; Activity [23]: 33.8%; Activity [24]: 83.4% |
| O=c1oc2ccc3c(c2c2ccc(Cl)cc12)OCO3 | 73.5% | 16.1% | 93.5% | 40.8% | 93.6% | 71.5% | 73.2% | 16.6% | 92.6% | 84.2% | 94.3% | 92.6% | 36.9% | 84.9% | 38.5% | 97.2% | 70.1% | 85.8% | 17% | 94.4% | Activity [21]: 88.2%; Activity [22]: 16.1%; Activity [23]: 39.7%; Activity [24]: 93.4% |
| O=c1oc2ccc3c(c2c2ccccc12)OCO3 | 69.3% | 15.6% | 91.1% | 38.9% | 88.2% | 68.2% | 70.4% | 15.8% | 87.4% | 82% | 90.7% | 90.2% | 35.9% | 81.6% | 37% | 92.7% | 68.3% | 81.8% | 16.1% | 90% | Activity [21]: 83.2%; Activity [22]: 15.4%; Activity [23]: 37.9%; Activity [24]: 89.8% |
| O=c1oc2ccc3c(c2c2c(Cl)cccc12)OCO3 | 69.3% | 15.2% | 88.3% | 38.7% | 88.2% | 69% | 72.6% | 16% | 87.4% | 79.4% | 93.6% | 87.4% | 34.8% | 84.3% | 38.2% | 93.8% | 66.2% | 82.8% | 16.1% | 91.1% | Activity [21]: 83.2%; Activity [22]: 15.9%; Activity [23]: 38.4%; Activity [24]: 92.7% |
| O=c1oc2ccc3c(c2c2cc(Cl)ccc12)OCO3 | 77.3% | 16.6% | 96.7% | 42.9% | 98.3% | 73.1% | 77.5% | 16.9% | 97.4% | 87% | 99.8% | 95.7% | 38.1% | 89.9% | 40.8% | 99.4% | 72.5% | 87.8% | 17.9% | 96.5% | Activity [21]: 92.7%; Activity [22]: 17%; Activity [23]: 40.6%; Activity [24]: 98.8% |
| Oc1ccc2c(c1)OCO2 | 56.2% | 12.1% | 70.3% | 30.2% | 71.5% | 55.1% | 56.4% | 12.8% | 70.8% | 63.3% | 82.6% | 69.6% | 27.8% | 75.4% | 29.7% | 74.9% | 52.7% | 66.1% | 13% | 72.8% | Activity [21]: 67.4%; Activity [22]: 12.4%; Activity [23]: 30.6%; Activity [24]: 81.9% |
| O=C(Oc1ccc2c(c1)OCO2)c1ccccc1Cl | 61.5% | 13.3% | 77.2% | 34.4% | 78.2% | 61.4% | 66.4% | 14.2% | 77.5% | 69.5% | 85.6% | 76.5% | 30.5% | 77% | 34.9% | 83.5% | 57.9% | 73.7% | 14.2% | 81.1% | Activity [21]: 73.8%; Activity [22]: 14.6%; Activity [23]: 34.1%; Activity [24]: 84.7% |
| O=C(Oc1ccc2c(c1)OCO2)c1ccc(Cl)cc1Cl | 55.5% | 11.4% | 66.3% | 30.7% | 70.6% | 54.8% | 58.7% | 12.7% | 69.9% | 59.7% | 75.7% | 65.6% | 26.2% | 68.1% | 30.9% | 74.5% | 49.7% | 65.7% | 12.8% | 72.3% | Activity [21]: 66.6%; Activity [22]: 12.9%; Activity [23]: 30.4%; Activity [24]: 74.9% |
| O=c1oc2ccc3c(c2c2cccc(Cl)c12)OCO3 | 74.9% | 16.3% | 95% | 40.6% | 95.3% | 70.4% | 74.6% | 16.3% | 94.4% | 85.5% | 96.1% | 94.1% | 37.5% | 86.5% | 39.3% | 95.7% | 71.3% | 84.5% | 17.3% | 92.9% | Activity [21]: 89.9%; Activity [22]: 16.4%; Activity [23]: 39.1%; Activity [24]: 95.2% |
| O=C(Oc1ccc2c(c1)OCO2)c1cccc(Cl)c1Cl | 47.9% | 10.4% | 60.5% | 26.4% | 61% | 48.8% | 51.3% | 11.3% | 60.4% | 54.5% | 66.2% | 59.9% | 23.9% | 59.6% | 27% | 66.4% | 45.4% | 58.6% | 11.1% | 64.4% | Activity [21]: 57.5%; Activity [22]: 11.3%; Activity [23]: 27.1%; Activity [24]: 65.5% |
